Results reported in ChEMBL document CHEMBL1671809, “Discovery of phosphoric acid mono-{2-[(E/Z)-4-(3,3-dimethyl-butyrylamino)-3,5-difluoro-benzoylimino]-thiazol-3-ylmethyl} ester (Lu AA47070): a phosphonooxymethylene prodrug of a potent and selective hA(2A) receptor antagonist” (J Med Chem, 2011).
In brackets after ≈: the same amount, converted by molar mass.

Key:
[1] = biological target: T1, Adenosine receptor A2a (Homo sapiens, UniProt P29274); experiment: Displacement of [3H]-ZM241385 from human adenosine A2A receptor expressed in high five cells after 30 mins by scintillation counting
[2] = biological target: T2, Adenosine receptor A1 (Homo sapiens, UniProt P30542); experiment: Displacement of [3H]-DPCPX from human adenosine A1 receptor expressed in CHO cells after 30 mins by scintillation counting; assay type: cell-based
T2 sequence (P30542 whole entry): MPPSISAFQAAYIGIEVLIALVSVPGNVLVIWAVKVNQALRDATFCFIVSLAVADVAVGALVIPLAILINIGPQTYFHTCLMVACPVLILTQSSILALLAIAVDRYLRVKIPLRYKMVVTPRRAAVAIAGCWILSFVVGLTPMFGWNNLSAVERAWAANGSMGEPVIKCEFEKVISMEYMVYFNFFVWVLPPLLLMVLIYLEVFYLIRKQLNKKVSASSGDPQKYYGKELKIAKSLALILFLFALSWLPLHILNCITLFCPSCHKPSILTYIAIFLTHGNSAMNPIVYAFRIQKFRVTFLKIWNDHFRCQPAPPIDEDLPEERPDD
How it was run: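 CHO-hA1 membranes at 10.8 μg protein/well, pretreated with adenosine deaminase (2 U/mL, 30 min, 37 C), were incubated with 1 nM [3H]-DPCPX in 50 mM Tris/HCl pH 7.4 for 30 min at 25 C across 10 compound concentrations. Filtration on PEI-soaked GF/B, scintillation counting. Nonspecific binding by CGS15943. Ki by Cheng-Prusoff. Means of ≥2 determinations.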

[3] = Aqueous solubility of the compound at pH 6.9; assay type: physicochemical; settings: buffer
[4] = Chemical stability of the compound assessed as half life; assay type: physicochemical
How it was run: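 Prodrug was dissolved in water, filtered, and diluted to approximately 0.05 mg/mL in buffers of different pH. Sealed vials were stored at 50 C to accelerate hydrolysis. Samples were diluted 1:1 with acetonitrile and analysed by HPLC for prodrug and hydrolysis products.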

[5] = tested on: Rattus norvegicus; experiment: Tmax in Sprague-Dawley rat assessed as 4-(3,3-Dimethyl-butyrylamino)-3,5-difluoro-N-thiazol-2-yl-benzamide level at 1.5 mg/kg, po; assay type: ADME, organism-based; set-up: dose 1.5 mg/kg, route oral; settings: in vivo
How it was run: (§1)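 Prodrugs dosed po in aqueous 10% hydroxypropyl β-cyclodextrin (2 mL/kg) to rats; doses expressed as parent-drug equivalents; n = 3. Six tail-vein blood samples (~100 μL) taken between 5 and 420 min. Parent drug in plasma measured by HTLC-MS/MS. Profiles fitted with a one-compartment model; AUC extrapolated to infinity.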

[6] = tested on: Rattus norvegicus; experiment: Cmax in Sprague-Dawley rat assessed as 4-(3,3-Dimethyl-butyrylamino)-3,5-difluoro-N-thiazol-2-yl-benzamide level at 1.5 mg/kg, po; assay type: ADME, organism-based; set-up: dose 1.5 mg/kg, route oral; settings: in vivo; how it was run: as §1
[7] = tested on: Rattus norvegicus; experiment: Oral bioavailability in Sprague-Dawley rat assessed as 4-(3,3-Dimethyl-butyrylamino)-3,5-difluoro-N-thiazol-2-yl-benzamide level at 1.5 mg/kg; assay type: ADME, organism-based; settings: in vivo; how it was run: as §1
[8] = tested on: Rattus norvegicus; experiment: AUC in Sprague-Dawley rat assessed as 4-(3,3-Dimethyl-butyrylamino)-3,5-difluoro-N-thiazol-2-yl-benzamide level at 15 mg/kg, po; assay type: ADME, organism-based, Plasma; set-up: dose 15 mg/kg, route oral; settings: in vivo; how it was run: as §1
[9] = tested on: Rattus norvegicus; experiment: Tmax in Sprague-Dawley rat assessed as 4-(3,3-Dimethyl-butyrylamino)-3,5-difluoro-N-thiazol-2-yl-benzamide level at 15 mg/kg, po; assay type: ADME, organism-based; set-up: dose 15 mg/kg, route oral; settings: in vivo; how it was run: as §1
[10] = tested on: Rattus norvegicus; experiment: Cmax in Sprague-Dawley rat assessed as 4-(3,3-Dimethyl-butyrylamino)-3,5-difluoro-N-thiazol-2-yl-benzamide level at 15 mg/kg, po; assay type: ADME, organism-based; set-up: dose 15 mg/kg, route oral; settings: in vivo; how it was run: as §1
[11] = tested on: Rattus norvegicus; experiment: Oral bioavailability in Sprague-Dawley rat assessed as 4-(3,3-Dimethyl-butyrylamino)-3,5-difluoro-N-thiazol-2-yl-benzamide level at 15 mg/kg; assay type: ADME, organism-based; settings: in vivo; how it was run: as §1
[12] = species: Homo sapiens; experiment: Selectivity ratio of Ki for human adenosine A1 receptor to Ki for human adenosine A2A receptor
[13] = biological target: T3, Adenosine receptor A1 (Homo sapiens) (UniProt P30542); experiment: Displacement of [3H]-DPCPX from human adenosine A1 receptor expressed in CHO cells at 10 uM after 30 mins by scintillation counting; assay type: cell-based
T3 sequence (whole entry): T2 sequence (P30542 whole entry)

[14] = tested on: Liver microsomes; experiment: Intrinsic clearance in human liver microsomes at 1 uM after 60 mins by LC-MS/MS analysis; assay type: ADME, Microsome; settings: 1 h
How it was run: (§2)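 Compound at 1 μM with human or rat liver microsomes (0.5 mg protein/mL) plus NADPH at 37 C. Samples at 0, 5, 15, 30 and 60 min, quenched with acetonitrile, analysed by LC-MS/MS.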

[15] = tested on: Liver microsomes; experiment: Intrinsic clearance in rat liver microsomes at 1 uM after 60 mins by LC-MS/MS analysis; assay type: ADME, Microsome; settings: 1 h; how it was run: as §2
[16] = biological target: T4, Cytochrome P450 1A2 (Homo sapiens, UniProt P05177); experiment: Inhibition of recombinant CYP1A2 after 28 mins; assay type: ADME
T4 sequence (P05177 whole entry): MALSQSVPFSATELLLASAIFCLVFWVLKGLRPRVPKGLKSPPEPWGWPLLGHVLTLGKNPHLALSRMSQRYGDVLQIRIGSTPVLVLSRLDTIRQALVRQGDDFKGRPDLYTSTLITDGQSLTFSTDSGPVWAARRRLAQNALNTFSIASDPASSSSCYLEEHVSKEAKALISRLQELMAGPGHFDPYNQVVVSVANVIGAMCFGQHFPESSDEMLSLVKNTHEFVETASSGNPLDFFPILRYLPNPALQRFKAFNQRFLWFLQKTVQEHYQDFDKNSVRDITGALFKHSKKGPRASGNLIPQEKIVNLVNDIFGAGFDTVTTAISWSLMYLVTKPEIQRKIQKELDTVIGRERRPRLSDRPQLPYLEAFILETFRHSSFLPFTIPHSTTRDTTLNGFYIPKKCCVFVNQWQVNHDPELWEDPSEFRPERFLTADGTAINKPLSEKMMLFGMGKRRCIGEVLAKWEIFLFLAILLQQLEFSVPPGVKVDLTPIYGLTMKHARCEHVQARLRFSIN
How it was run: (§3)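 Recombinant CYP supersomes incubated in phosphate buffer with eight compound concentrations (40-0.02 μM) and fluorogenic substrates. CYP1A2: 7-ethoxy-3-cyanocoumarin 10 μM, 28 min. CYP2C19: same substrate 50 μM, 45 min. CYP2D6: AMMC 3 μM, 45 min. CYP3A4: resorufin benzyl ether 100 μM, 30 min. Fluorescent metabolite read; IC50 relative to uninhibited controls.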

[17] = biological target: Cytochrome P450 2C9 (Homo sapiens, UniProt P11712); experiment: Inhibition of recombinant CYP2C9 after 45 mins; assay type: ADME
[18] = biological target: Cytochrome P450 2C19 (Homo sapiens, UniProt P33261); experiment: Inhibition of recombinant CYP2C19 after 45 mins; assay type: ADME; how it was run: as §3
[19] = biological target: Cytochrome P450 2D6 (Homo sapiens, UniProt P10635); experiment: Inhibition of recombinant CYP2D6 after 45 mins; assay type: ADME; how it was run: as §3
[20] = biological target: Cytochrome P450 3A4 (Homo sapiens, UniProt P08684); experiment: Inhibition of recombinant CYP3A4 after 30 mins; assay type: ADME
How it was run: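 Recombinant CYP supersomes incubated in phosphate buffer with eight compound concentrations (40-0.02 μM) and fluorogenic substrates. CYP3A4: resorufin benzyl ether 100 μM, 30 min. Fluorescent metabolite read; IC50 relative to uninhibited controls.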

[21] = tested on: Caco-2; experiment: Efflux ratio of permeability from basolateral to apical over apical to basolateral side in human Caco2 cells after 21 to 28 days by LC-MS/MS analysis
[22] = biological target: T1, Adenosine receptor A2a; experiment: Displacement of [3H]-ZM241385 from human adenosine A2A receptor expressed in high five cells at 10 uM after 30 mins by scintillation counting
How it was run: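 hA2A membranes from baculovirus-infected High Five cells (harvested 72 h), pretreated with adenosine deaminase 2 U/mL for 30 min at 37 C. Membranes at 10.6 μg protein/well were incubated with 1 nM [3H]-ZM241385 in 50 mM Tris/HCl pH 7.4 for 30 min at 25 C. GF/B filtration, scintillation counting. Nonspecific binding by CGS15943. Percent displacement at 10 μM.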

T1 sequence (P29274 whole entry): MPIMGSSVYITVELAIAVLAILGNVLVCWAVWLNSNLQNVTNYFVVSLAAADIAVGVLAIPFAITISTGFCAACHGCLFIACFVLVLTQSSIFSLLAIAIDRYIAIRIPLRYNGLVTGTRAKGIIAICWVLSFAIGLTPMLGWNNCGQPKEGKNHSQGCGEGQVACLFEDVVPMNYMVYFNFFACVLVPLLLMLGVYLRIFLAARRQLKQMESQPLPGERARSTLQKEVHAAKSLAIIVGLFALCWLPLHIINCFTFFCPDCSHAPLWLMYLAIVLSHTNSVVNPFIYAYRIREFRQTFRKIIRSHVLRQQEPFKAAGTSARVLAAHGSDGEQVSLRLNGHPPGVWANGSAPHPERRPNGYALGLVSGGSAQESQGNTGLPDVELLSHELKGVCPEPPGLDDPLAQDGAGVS
Sequence of Cytochrome P450 2D6 (P10635 whole entry): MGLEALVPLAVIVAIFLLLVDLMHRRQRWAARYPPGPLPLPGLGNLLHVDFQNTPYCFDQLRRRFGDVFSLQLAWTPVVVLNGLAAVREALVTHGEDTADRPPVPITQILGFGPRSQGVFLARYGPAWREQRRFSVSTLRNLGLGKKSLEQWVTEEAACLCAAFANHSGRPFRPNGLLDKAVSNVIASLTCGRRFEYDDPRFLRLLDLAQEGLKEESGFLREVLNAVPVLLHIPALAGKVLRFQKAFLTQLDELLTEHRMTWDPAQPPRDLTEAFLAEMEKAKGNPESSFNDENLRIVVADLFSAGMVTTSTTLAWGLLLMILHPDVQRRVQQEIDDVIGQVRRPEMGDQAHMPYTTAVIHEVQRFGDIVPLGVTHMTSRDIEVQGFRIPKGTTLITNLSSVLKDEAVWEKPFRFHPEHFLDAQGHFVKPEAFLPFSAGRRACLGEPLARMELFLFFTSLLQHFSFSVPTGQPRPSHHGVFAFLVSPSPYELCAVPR
Sequence of Cytochrome P450 2C19 (P33261 whole entry): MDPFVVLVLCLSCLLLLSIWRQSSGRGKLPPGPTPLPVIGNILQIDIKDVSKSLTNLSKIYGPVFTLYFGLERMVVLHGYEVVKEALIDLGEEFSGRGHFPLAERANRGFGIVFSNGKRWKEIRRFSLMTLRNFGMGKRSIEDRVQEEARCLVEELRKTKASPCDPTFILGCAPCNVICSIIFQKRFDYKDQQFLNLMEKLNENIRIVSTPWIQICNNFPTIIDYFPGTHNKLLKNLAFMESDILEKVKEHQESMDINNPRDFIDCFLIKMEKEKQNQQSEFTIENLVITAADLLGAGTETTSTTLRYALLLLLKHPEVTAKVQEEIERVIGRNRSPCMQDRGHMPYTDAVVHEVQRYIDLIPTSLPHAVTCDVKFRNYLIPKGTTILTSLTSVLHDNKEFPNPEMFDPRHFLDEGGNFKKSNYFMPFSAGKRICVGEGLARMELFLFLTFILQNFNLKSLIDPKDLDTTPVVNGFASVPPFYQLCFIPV
Sequence of Cytochrome P450 2C9 (P11712 whole entry): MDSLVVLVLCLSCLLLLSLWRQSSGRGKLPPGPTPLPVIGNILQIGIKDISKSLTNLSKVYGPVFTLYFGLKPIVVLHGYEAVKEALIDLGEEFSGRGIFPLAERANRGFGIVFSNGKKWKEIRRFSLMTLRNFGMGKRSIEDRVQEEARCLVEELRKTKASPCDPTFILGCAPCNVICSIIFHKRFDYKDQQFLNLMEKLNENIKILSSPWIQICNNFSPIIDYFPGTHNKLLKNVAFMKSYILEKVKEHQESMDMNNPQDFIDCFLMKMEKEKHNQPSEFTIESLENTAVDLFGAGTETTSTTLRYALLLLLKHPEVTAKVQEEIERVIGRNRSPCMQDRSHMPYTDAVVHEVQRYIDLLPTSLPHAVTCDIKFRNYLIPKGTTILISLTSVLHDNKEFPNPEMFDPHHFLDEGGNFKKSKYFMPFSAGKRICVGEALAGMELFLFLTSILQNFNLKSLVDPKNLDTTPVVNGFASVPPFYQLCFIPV
Sequence of Cytochrome P450 3A4 (P08684 whole entry): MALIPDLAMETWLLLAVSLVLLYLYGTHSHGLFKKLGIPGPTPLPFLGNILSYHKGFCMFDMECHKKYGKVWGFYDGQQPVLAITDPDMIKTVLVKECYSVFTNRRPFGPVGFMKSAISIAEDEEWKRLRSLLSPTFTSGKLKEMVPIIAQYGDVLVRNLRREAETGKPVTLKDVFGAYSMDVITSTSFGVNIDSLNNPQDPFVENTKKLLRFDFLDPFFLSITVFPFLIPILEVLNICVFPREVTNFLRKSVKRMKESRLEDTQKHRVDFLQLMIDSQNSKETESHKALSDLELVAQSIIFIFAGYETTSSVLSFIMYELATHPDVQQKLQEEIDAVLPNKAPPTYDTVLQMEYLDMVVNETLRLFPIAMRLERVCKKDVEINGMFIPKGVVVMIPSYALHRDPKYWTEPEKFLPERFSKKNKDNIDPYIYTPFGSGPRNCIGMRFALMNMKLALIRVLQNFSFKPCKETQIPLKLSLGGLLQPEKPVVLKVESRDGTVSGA

**Q.** Which Ki [1] does the source give for `Cc1cnc(NC(=O)c2ccc(NC(=O)CC(C)(C)C)cc2)s1` here?
**A.** 120 nM

**Q.** And the Ki [2]?
**A.** 1100 nM

**Q.** What does the source list for `CC(C)(C)CC(=O)Nc1c(F)cc(C(=O)/N=c2\sccn2COP(=O)(O)O)cc1F`?
**A.** solubility [3]: 8600 µg/mL (≈ 18.6 mM); half-life [4]: > 66.7 days; Tmax [5]: 30 min; Cmax [6]: 869 ng/mL; F [7]: 55%; AUC [8]: 35000 ng·h/mL; Tmax [9]: 24 min; Cmax [10]: 6413 ng/mL; F [11]: 66%

**Q.** With `Cc1cc(C(=O)Nc2nccs2)ccc1NC(=O)CC(C)(C)C` as the molecule, how does the Ki [1] read?
**A.** 19 nM

**Q.** What about the Ki [2] of the same molecule?
**A.** 460 nM

**Q.** What about the Ratio Ki [12] of the same molecule?
**A.** 24

**Q.** For `CCCC(=O)Nc1ccc(C(=O)Nc2nccs2)cc1`, which Ki [1] is on record?
**A.** 350 nM

**Q.** And the inhibition [13]?
**A.** 54%

**Q.** And the CL [14]?
**A.** 0.8 L/min

**Q.** What about the CL [15] of the same molecule?
**A.** 18 mL/min

**Q.** What about the IC50 [16] of the same molecule?
**A.** > 40000 nM

**Q.** And the IC50 [17]?
**A.** > 40000 nM

**Q.** And the IC50 [18]?
**A.** 36000 nM

**Q.** What about the IC50 [19] of the same molecule?
**A.** > 40000 nM

**Q.** And the IC50 [20]?
**A.** > 40000 nM

**Q.** What about the Ratio [21] of the same molecule?
**A.** 0.7

**Q.** What does the source list for `CC(C)CC(=O)Nc1ccc(C(=O)Nc2nccs2)cc1`?
**A.** Ki [1]: 90 nM; inhibition [13]: 64%; CL [14]: 1.6 L/min; CL [15]: 12 mL/min; IC50 [16]: > 40000 nM; IC50 [17]: > 40000 nM; IC50 [18]: > 40000 nM; IC50 [19]: > 40000 nM; IC50 [20]: > 40000 nM; Ratio [21]: 0.7

**Q.** With `CC(C)(C)CNC(=O)c1ccc(C(=O)Nc2nccs2)cc1` as the molecule, how does the Ki [1] read?
**A.** 110 nM

**Q.** For `CC(C)(C)CC(=O)Nc1ccc(NC(=O)c2nccs2)cc1`, which inhibition [22] is on record?
**A.** 18%
